# Bioassay records as filed in PubChem BioAssay.
# PLC-beta3 inh: inhibitors of human phospholipase C beta3; Q01970; Purified PLC-beta3, fluorogenic substrate, fluorescence; inhibition, % at 12.2 µM; 370,000 tested, 0.18% active; AID 720704;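 also: 0% = median of compound wells on plate and 100% = full blocker control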
# sPLA2-III inh: Blocks human group III sPLA2 activity; inhibition, % at 12.2 µM; 370,000 tested, 0.56% active; AID 743126; QFRET BODIPY PC-A2 liposome hydrolysis, fluorescence;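 active = inhibition above mean plus 3 SD of compounds lying within the high and low control bounds, cut at about 19% in these data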;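 also: 0% = median of test compound wells and 100% = no enzyme DMSO wells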
# PLC-gamma1 inh: PLC-gamma1 (human) inhibition, primary screen. AID 720700. 370,000 tested, 0.84% active. inhibition, % at 12.2 µM. purified PLC-gamma1, fluorogenic substrate, fluorescence; in the data active = inhibition above about 9.5%
# proCasp3 act: activates human procaspase-3; P42574; recombinant procaspase-3 D3A, Ac-DEVD-pNA absorbance 405 nm; activation, % at 8.5 µM; 330,000 tested, 0.11% active; AID 463141;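 active = activation above the mean of all tested compounds plus 3 SD, cut at about 21% in these data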;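 also: 0% = DMSO alone and 100% = DMSO wells spiked with extra 5 µM PC-3 D3A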
# Target sequence (P42574 whole entry D9A/D28A/D175A): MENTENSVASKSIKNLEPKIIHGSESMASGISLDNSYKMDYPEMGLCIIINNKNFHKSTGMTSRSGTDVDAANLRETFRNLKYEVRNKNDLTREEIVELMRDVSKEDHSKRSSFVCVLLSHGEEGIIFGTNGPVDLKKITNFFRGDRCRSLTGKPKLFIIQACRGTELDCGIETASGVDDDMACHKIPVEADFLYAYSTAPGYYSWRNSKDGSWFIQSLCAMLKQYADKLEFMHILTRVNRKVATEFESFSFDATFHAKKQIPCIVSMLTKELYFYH
#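 assay system = Procaspase-3 D3A mutant | signal = absorbance at 405 nm, 0 and 120 min | times = 1 h preincubation plus 2 h reaction at 25 °C | repeats = single replicate | read-out = % activation between DMSO and enzyme-spiked controls | medium = Zinc-free HEPES saline buffer with Triton X-100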
# proCasp7 act: counter-screen for procaspase-3 activators: activators of human procaspase-7. activation, % at 8.5 µM. 330,000 tested, 0.093% active. recombinant procaspase-7, Ac-DEVD-pNA absorbance 405 nm; D23A/D198A/D206A triple mutant, cannot self-cleave; scale: DMSO 0, 5 µM enzyme 100. AID 463210. P55210;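 active = percent activation above the screen-wide mean plus 3 SD, cut at about 25% in these data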
# Target sequence (P55210 whole entry D23A/D198A/D206A): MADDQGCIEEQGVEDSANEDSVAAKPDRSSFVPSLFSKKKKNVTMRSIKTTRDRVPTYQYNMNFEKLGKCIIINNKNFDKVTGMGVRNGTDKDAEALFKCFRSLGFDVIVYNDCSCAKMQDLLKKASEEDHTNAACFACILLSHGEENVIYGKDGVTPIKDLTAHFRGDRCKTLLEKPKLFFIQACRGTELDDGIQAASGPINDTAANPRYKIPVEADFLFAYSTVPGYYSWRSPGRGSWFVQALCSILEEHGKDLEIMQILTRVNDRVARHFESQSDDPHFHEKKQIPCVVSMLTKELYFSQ
#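 Assay system – Uncleavable procaspase-7 mutant enzyme · Quantity – 2 µM procaspase-7 mutant as dispensed · Times – 1 h preincubation, 2 h reaction · Dosing – single nominal 8.5 µM compound dose, 0.8% DMSO final · Buffer or medium – Zinc-free 50 mM HEPES buffer, pH 7.4, with NaCl and Triton X-100 · Detection – Epi-absorbance of released pNA at 405 nm, two timepoints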
# Arr AP2 block: human beta-arrestin and AP2 interaction inhibition. AID 504490. inhibition, % at 10 µM. 340,000 tested, 0.31% active. FITC-arrestin peptide / GST-AP2 beads, flow cytometry; AP2 beta2 appendage carries R879A mutation;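 active = inhibition above a set limit, near 3 SD of compounds lacking own fluorescence, cut at about 54% in these data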;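 also: plate controls were DMSO wells for no effect and 5 µM unlabelled arrestin peptide for full effect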
#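 System: GST-AP2 R879A glutathione beads. Medium: PBS with 0.05% Tween 20 and 0.1% BSA. Also added: FITC-arrestin peptide, 50 nM. Incubation: 12 min plus 1 h, RT. Measured by: high-throughput flow cytometry of beads, ex 488, em 535 nm. Evaluation: percent drop in bead-associated FITC signal.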
# PLCgamma1 ctr: counter-screen for PLC-beta3 inhibitors: inhibitors of human PLC-gamma1; shares compounds with PLC-gamma1 inh; purified PLC-gamma1, fluorogenic substrate, fluorescence; inhibition, % at 12.3 µM; 3,300 tested, 3.1% active; in the data active = inhibition above about 9.5%
# PLCb3 confirm: human PLC-beta3 inhibition, confirmation | inhibition, % at 12.3 µM | shares compounds with PLC-gamma1 inh | purified PLC-beta3, fluorogenic substrate fluorescence | 3,300 tested, 1% active | AID 743261
# An asterisk follows results filed as active; x = not tested or not shown. Compounds with a hit are over-represented: about 1.9% of the library has one in this group of screens. Rule as the data show it, unless noted: active = inhibition above about 11%; inactive = the rest.
SMILES,PLC-beta3 inh,sPLA2-III inh,PLC-gamma1 inh,proCasp3 act,proCasp7 act,Arr AP2 block,PLCgamma1 ctr,PLCb3 confirm
CC(C)n1ncc(C(N)=O)c1N,2.3,14.3,9.8*,7.5,6.7,6.7,-2.6,2.9
CC1CCN(C2(O)C(=O)Nc3ccc([N+](=O)[O-])cc32)CC1 (stereo not drawn),13.5*,-2.1,10.4*,0.3,1.4,9.9,-3.3,2.5
O=c1c2ccccc2sn1-c1ccc(Cl)cc1Cl,15.9*,3.4,-0.1,x,x,x,-6.3,1.6
CCc1ccc(OCC(=O)Nc2ccc3c(c2)OCCO3)cc1,-1.3,2.9,9.5*,3.6,-6.2,5.2,-5.5,-4.1
COc1ccc2c(c1)CNC2CS(=O)(=O)NC1CCCC1 (stereo not drawn),-29.9,5.7,-24.7,x,x,x,x,x
COc1cc(C(=O)NCCN2C(=O)S/C(=C\c3cccs3)C2=O)cc(OC)c1OC,0.6,5.7,10.2*,3.8,3.8,-1.5,0.8,1.9
Nc1nc2c(ncn2[C@@H]2O[C@H](C(=O)N[C@H](Cc3ccccc3)C(=O)NCc3ccccc3)[C@@H](O)[C@H]2O)c(=O)[nH]1,0.3,7.7,1.4,x,x,x,x,x
O=C(Nc1ccc([N+](=O)[O-])cc1)Nn1cnnc1,3.9,0.6,12.1*,-0.9,-4.6,27.8,-2.5,-2.5
Cc1ccc(C(C(=O)NCc2ccco2)N(CCc2ccccc2)C(=O)Cn2nnc3ccccc32)o1 (stereo not drawn),11.2*,-5.8,3.7,x,x,-7.0,-3.7,-2.6
O=C(COC(=O)/C=C/c1cccc(F)c1)NNC(=O)c1ccccc1,3.9,-6.9,10.7*,-2.8,0.7,-0.9,-10.3,-5.1
Clc1ccc(-c2csc(Nc3cccnc3)n2)cc1,7.2,9.9,10.2*,0.1,7.9,7.5,0.3,-0.1
COc1ccccc1NC(=O)Cn1nnc2sc3c(c2c1=O)CC(C)(C)OC3,-3.8,5.3,1.9,1.8,8.3,9.7,x,x
CCOC(=O)C1=C(COC(=O)c2cccc(Br)c2)NC(=O)NC1C (stereo not drawn),-2.7,-0.3,0.9,4.7,11.4,-3.0,x,x
N#Cc1ccc(C(c2nnnn2C2CCCC2)N2CCC(Cc3ccccc3)CC2)cc1 (stereo not drawn),2.3,3.3,-2.2,8.5,-5.7,1.8,x,x
COC(=O)C1=NN(c2ccccc2OC)C2C(=O)N(c3ccccc3OC)C(=O)C12 (stereo not drawn),-146.9,-4.8,-121.4,11.5,7.6,-7.2,x,x
COC[C@H]1CCCN1c1ccc2c(c1)O[C@@H](COCc1ccccc1)CN([C@H](C)c1ccccc1)S2(=O)=O,-3.8,10.9,10.2*,x,x,x,-3.4,-2.1
CC12CCC(C(=O)Nc3ccc(SC(F)F)cc3)(CC1=O)C2(C)C (stereo not drawn),9.5,-7.0,9.8*,-0.1,-4.5,13.8,-1.8,0.7
Nc1cc2c(cc1Cl)-c1ccc(Cl)cc1C2,-2.8,7.8,-1.5,x,x,x,x,x
O=C(NNc1ccc([N+](=O)[O-])cc1[N+](=O)[O-])c1ccco1,x,x,x,-1.9,-12.4,-13.6,x,x
O=C(/C=C/c1ccc([N+](=O)[O-])cc1)NCc1cccnc1,3.2,-5.4,1.8,4.0,-1.6,-5.6,x,x
CC1(C(=O)NS(=O)(=O)c2cccs2)CCN1C(=O)c1cccc(F)c1 (stereo not drawn),13.8*,2.8,-0.9,x,x,x,-1.5,-0.5
Nc1cc(=O)[nH]c(SCc2cccc(Cl)c2)n1,10.3,7.4,10.0*,2.7,2.4,-1.7,2.0,3.3
O=C(NCc1ccccc1)Nc1nnc([C@@H]2C[C@H](O)[C@@H](CO)O2)s1,5.6,4.0,15.2*,x,x,x,-5.7,0.6
Cc1c(CCOC(=O)C23CC4CC(CC(C)(C4)C2)C3)sc[n+]1CC(=O)c1ccccc1,2.1,4.2,12.1*,6.3,1.7,-12.7,0.6,1.1
COCCCNC(=O)CCc1nc(-c2ccccc2Cl)no1,8.2,4.5,10.8*,7.0,7.4,9.8,-4.4,-0.2
SMILES,PLC-beta3 inh,sPLA2-III inh,PLC-gamma1 inh,proCasp3 act,proCasp7 act,Arr AP2 block,PLCgamma1 ctr,PLCb3 confirm
COc1cc(NC(=O)Nc2cccc3cccnc23)cc(OC)c1OC,1.6,-7.7,15.4*,x,x,13.1,-5.0,-2.5
Cc1cccc(C(=O)Nc2nc3ncccn3c2-c2ccccc2)c1,-305.1,3.0,-229.0,x,x,x,x,x
O=C(c1cc(-c2ccccc2)nn1-c1ccccc1)N1CCN(S(=O)(=O)c2cccc(F)c2)CC1,-7.0,12.2,9.9*,-12.5,1.5,34.3,-4.5,-0.3
CCOc1ccc2nc(SCC(=O)NCc3ccc4c(c3)OCO4)[nH]c2c1,6.0,-8.7,13.2*,6.4,3.0,-4.8,0.4,-18.5
O=C(/C=C/c1ccco1)NC(=S)Nc1ccc(C(=O)O)cc1,-10.6,-4.8,25.6*,-23.1,-30.1,40.2,16.9*,-6.7
Cc1ccc(S(=O)(=O)c2c(C)cc(C)nc2Cl)c(C)c1,-1.1,-2.9,10.7*,8.1,1.0,-0.4,-2.7,-2.6
COc1ccc(Br)cc1/C=N/n1c(COc2ccccc2)n[nH]c1=S,-2.6,3.0,10.6*,-3.1,-9.5,-17.0,-48.5,-43.4
CC(C)C1Cc2[nH][nH]c(=O)c2C(C2CC2)O1 (stereo not drawn),1.3,-1.4,0.7,x,x,x,x,x
COc1ccc(OC)c(/C=N/NC(=O)C(=O)N2CCCCCC2)c1,-48.7,6.9,-30.3,2.8,-14.0,16.4,x,x
C[C@@H]1COc2cc(Br)ccc2S(=O)(=O)N1Cc1cn(Cc2ccc(F)cc2)nn1,0.7,2.0,-0.2,x,x,x,x,x
O=S(=O)(NCCOCCNS(=O)(=O)c1ccccc1)c1ccccc1,4.9,-12.2,11.0*,0.5,-0.5,14.6,6.3,-1.5
CC(C)OC(=O)CSc1nnc(CNc2cccc(Cl)c2)n1C,3.3,15.2,10.5*,-5.5,-11.7,4.6,-7.2,-3.0
C[C@H](CO)N1C[C@H](C)[C@H](CN(C)Cc2ccncc2)Oc2ncc(Br)cc2C1=O,-3.0,10.1,-0.7,x,x,x,x,x
O=C(Nc1ccccc1Cl)c1cc(C2CCCN(C(=O)CCc3ccccc3)C2)on1 (stereo not drawn),3.3,-12.4,9.8*,x,x,x,-1.0,-0.1
COc1ccc(S[C@]2(C(=O)N3CCCC3)CC(=O)N(P(=O)(OC)OC)[C@@H]2c2ccc(OC)cc2)cc1,0.3,5.2,4.7,x,x,x,x,x
COC(=O)c1c(NC(=O)CSc2ncnc3c2cnn3-c2ccccc2Cl)sc2c1CCCC2,3.7,0.4,-1.3,0.0,9.2,-5.3,x,x
COc1cccc2cc(/C(=N/O)c3ccc(Br)cc3)oc12,-3.1,-9.0,5.2,3.0,10.9,36.0,x,x
Cc1ccc(NC(=S)NCCc2ccc(F)cc2)c(C)c1,0.9,1.6,-0.3,0.7,0.1,6.3,x,x
